# Bioassay records (PubChem BioAssay)
# In the library only some 4.9% were active in any assay of this set; here they are far more common.
# APP 5'UTR act – activators of APP 5'UTR luciferase reporter, primary screen, SH-SY5Y cells. SH-SY5Y APP 5'UTR luciferase reporter, luminescence; zero percent = DMSO vehicle wells. activation, % at 2 µM. hit rate 1% among 190,000;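 active = activation above a set limit, based on mean plus 3 SD of controls, cut at about 140% in these data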
# STAT1 blocker – STAT1 signaling inhibitors, primary screen, cell-based, HTS, luciferase reporter; NIH 3T3 STAT1-luciferase reporter, IFN-gamma, luminescence; inhibition, % at 5.5 µM; hit rate 0.35% among 200,000; AID 920, 2007;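 active = inhibition above a set limit, the mean inhibition across all tested compounds plus 3 SD, cut at about 34% in these data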;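 also: 0% = IFN-gamma with DMSO and 100% = IFN-gamma with 300 µM nifuroxazide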
# STAT3 inh – IL-6 driven STAT3 reporter inhibitors, primary screen, U3A cells, luciferase, luminescence, MLSCN library. inhibition, % at 5.5 µM. IL-6 STAT3-luciferase reporter; host cell line lacks STAT1. hit rate 0.89% among 190,000. AID 862, 2007;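 active = inhibition above the mean inhibition across all screened compounds plus 3 SD, cut at about 44% in these data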;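 also: 0% = DMSO only wells and 100% = 100 µM nifuroxazide control wells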
# NF-kB neuron act – activators of NF-kB expression in neurons, primary screen, cell-based, HTS | human neuronal cells, NF-kB reporter expression; active compounds read high | fold change at 12.5 µM | hit rate 1.6% among 190,000; in the data active = fold change above about 3.3
# STAT3 activator – IL-6 driven STAT3 reporter potentiators, primary screen, U3A cells, luciferase, luminescence, MLSCN library; activation (% of control), % at 5.6 µM; IL-6 STAT3-luciferase reporter; 100% = signal with IL-6 EC80 alone; hit rate 0.91% among 190,000; AID 871, 2007;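 active = activation above the screen-wide mean of compound activation plus 3 SD, cut at about 130% in these data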;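 also: 0% = background luminescence of wells with medium and substrate only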
#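 Test system: Human STAT1-deficient U3A cells with stable STAT3-luciferase reporter | Also added: Interleukin-6, 33 ng/mL | Timing: Compound pre-incubation 1 h before IL-6, then 6 h stimulation at 37 °C | Technique: Luciferase reporter luminescence | Read-out: Percent of IL-6-only median luminescence | Benchmarks: IL-6-only wells as 100% reference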
# STAT1 activator – STAT1 signaling activators, primary screen, cell-based, HTS, luciferase reporter | activation (% of control), % at 5.5 µM | hit rate 2.6% among 200,000 | NIH 3T3 STAT1-luciferase reporter, IFN-gamma, luminescence; 100% = IFN-gamma alone, no compound;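 active = activation above the screen-wide mean activation plus 3 SD, cut at about 130% in these data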;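 also: raw ratio to IFN-gamma control signal so 100% means no change and 0% no light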
# * marks the source's active call; other numbers are inactive results; . = not tested or not shown.
SMILES,APP 5'UTR act,STAT1 blocker,STAT3 inh,NF-kB neuron act,STAT3 activator,STAT1 activator
O=C(Nc1nnc(C(F)(F)F)s1)c1ccc(Br)s1,31,42*,46*,1.1,65,60
O=C(O)CCN1C(=O)c2ccc(NC(=O)c3ccco3)cc2C1=O,2,-6,9,1.1,95,103
CCOC(=O)CC(=O)CSc1nc2ccc(C)cc2cc1C#N,32,-40,-6,8.3*,110,137*
COc1cccc(NC(=O)CSc2nnc(-c3ccc(C)cc3)o2)c1,217*,-1,-2,2.4,109,101
COC(=O)C(C)N1C(=O)S/C(=C/c2cc(C)n(C(C)C)c2C)C1=O (stereo not drawn),112,-41,11,2.3,91,138*
COCCNC(=O)NC(=O)CN1CCN(C(c2ccccc2)c2ccccc2)CC1,24,-5,7,1,99,103
Cc1ccc(NC(=O)c2noc3c2CCC3)cc1C,182*,-11,14,8.3*,95,108
Cc1ccc(NC(=O)N/C=C/c2ccco2)c(C)c1,-6,-1,-3,5.2*,107,101
C=CCNC(=S)NNC(=O)c1ccc(=O)n(Cc2ccccc2)c1,22,1,6,1.2,98,97
C#CCOCCOCCOCCNc1nc(N2CCN(C(=O)[C@H]([C@@H](C)CC)n3cc([C@@H](N)Cc4ccc(O)cc4)nn3)CC2)nc(N2CCN(C(=O)[C@H](CCCCN)n3cc([C@@H](N)CC(C)C)nn3)CC2)n1,-11,-4,.,0.9,.,105
CCOC(=O)C1CCCN(C(=O)c2ccc3c(c2)N(Cc2ccccc2)C(=O)c2ccccc2S3=O)C1 (stereo not drawn),2,-16,5,0.99,97,114
CCn1nc2cc(C(=O)NCCc3cccs3)ccc2c1OC,131,-37,4,4*,103,133*
OCCC1CN(C2CCN(c3ccccc3F)CC2)CCN1Cc1ccccc1 (stereo not drawn),1,-1,11,0.97,94,99
O=C(NCC1CCCO1)c1sc2ccccc2c1Cl (stereo not drawn),101,-36,12,3.1,90,132*
OCCC1CN(CC(c2ccccc2)c2ccccc2)CCN1C1CCCC1 (stereo not drawn),-5,-3,0,0.76,102,101
Cc1nc2cc(NCc3nc4ccccc4n3Cc3ccccc3)ccc2n1C,131,-38,6,0.55,98,135*
CC(=O)OCC(=O)Nc1ccc(Cl)cc1Cl,4,-4,2,1,102,102
COCCN(C(=O)c1ccccc1OC)c1nnc(C)s1,16,0,-36,1.4,134*,100
COC(=O)c1cc(-c2ccc(Br)cc2)on1,7,6,18,1.2,92,95
COC(=O)c1ccc(CN2C(=O)NC(CC(C)C)C2=O)cc1 (stereo not drawn),-4,-3,12,1.1,93,101
COC(=O)c1[nH]c2cc(C)ccc2c1NC(=O)CN1CCN(c2ccccc2OC)CC1,25,13,-22,0.6,121,88
O=C(CN1C(=O)CCC1=O)Nc1nc(-c2ccc3ccccc3c2)cs1,-5,-43,13,1.9,91,138*
COC(=O)CCCSc1nccn1-c1ccccc1,15,9,-5,6*,105,92
CCOC(=O)c1cnn2c(C)cc(-c3ccc(F)cc3)nc12,82,-50,3,3,102,146*
COc1ccc(C(=O)Nc2nc3cc(OC)c(OC)cc3c(=O)[nH]2)cc1,9,3,0,0.88,101,98
SMILES,APP 5'UTR act,STAT1 blocker,STAT3 inh,NF-kB neuron act,STAT3 activator,STAT1 activator
CC(=O)c1ccc(Nc2ccc(-c3ccccc3C)nn2)cc1,58,-47,4,3,98,144*
CC1(C)Cc2c(sc3nc(-c4ccccc4)n(N)c(=O)c23)CO1,26,-16,22,0.69,84,115
COc1ccccc1C(=O)C1CCCN(C(=O)CN2CCCCC2=O)C1 (stereo not drawn),20,-15,3,1.2,102,111
O=C(Nc1ccccc1Cl)c1ccc(Cl)cc1Cl,12,-24,21,2.2,86,120
COc1ccc(C2=NOC(C(=O)NCc3ccc(F)cc3)C2)cc1OC (stereo not drawn),-96,-5,-36,2.1,134*,104
Cc1ccc(Nc2nc(N)nc(-c3oc4ccccc4c3C)n2)cc1,-92,-61,-54,.,154*,156*
CCOC(=O)C(C)N1C(=O)S/C(=C/c2cc(C)n(-c3ccncc3)c2C)C1=O (stereo not drawn),8,6,11,0.97,93,93
CC(C)N(C(=O)C(=O)c1cccn1-c1ccccc1C#N)C(C)C,1,2,0,0.89,104,98
CCOc1cc(/C=N/N=C(N)N)ccc1OCc1ccc(Cl)cc1,-27,7,10,2.6,91,93
N#C/C(=C\c1cn(CCOc2ccccc2)c2ccccc12)C(=O)NCc1cccs1,7,4,5,0.88,94,97
C/C(=N\NC(=O)OC(C)(C)C)c1ccccc1Br,20,-36,-18,2.1,120,132*
Oc1ccc(CN2CCc3ccccc3C2)c2cccnc12,-87,7,8,5.2*,94,93
c1ccc2oc(SCc3cn4ccsc4n3)nc2c1,127,-42,13,3,94,138*
O=C(N/N=C/c1ccccn1)c1cc(-c2ccc3ccccc3c2)n[nH]1,5,-53,1,0.74,104,148*
CCc1ccc(C(=O)Nc2cc3c(cc2Cl)OCCCO3)cc1,89,-54,15,4.6*,91,150*
NC(=O)c1ccc2nc(NC(=O)c3ccc(N)cc3)sc2c1,23,-45,17,1.9,88,142*
O=C(CC(SCc1ccco1)c1ccc(O)cc1)c1cccs1 (stereo not drawn),71,-19,-25,5.4*,127,118
COc1ccccc1C(=O)NCC(=O)N/N=C/c1cn[nH]c1-c1ccccc1,-8,2,8,1.1,95,96
O=C(CCCOc1ccc(Cl)cc1)N1CCCCC1,10,-11,2,1.8,99,103
O=C(Nc1ccc(-c2nc3ccccc3[nH]2)cc1)c1ccco1,169*,-45,6,2.6,101,141*
Cc1nnn(C23CC4CC(CC(CC(=O)Nc5ccc(C)c(C)c5)(C4)C2)C3)n1,23,-19,-5,0.87,102,117
COc1ccc(NC(=S)Nn2cnnc2)cc1OC,1,2,3,1.1,106,99
